Source: PubChem BioAssay
Compounds with a hit are over-represented: about 3.5% of the library has one in this group of screens.
MrgX1 antagonist: antagonists of human MrgX1 receptor, primary screen, HEK293 cells, Fluo-4 calcium flux | actives 1.3% (n = 310,000) | BAM8-22 antagonism; active compounds read low | Mas-related G-protein coupled receptor member X1 (Homo sapiens), Q96LB2 | B-score at 10 µM;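 active = calcium-response B-score plate-corrected more than 3 library SD below zero, starting fluorescence within 5 deviations, no agonist response on first addition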;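 note: peak minus trough fluorescence over baseline after final BAM8-22 challenge near maximal dose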
Target sequence (Q96LB2 whole entry, looked up): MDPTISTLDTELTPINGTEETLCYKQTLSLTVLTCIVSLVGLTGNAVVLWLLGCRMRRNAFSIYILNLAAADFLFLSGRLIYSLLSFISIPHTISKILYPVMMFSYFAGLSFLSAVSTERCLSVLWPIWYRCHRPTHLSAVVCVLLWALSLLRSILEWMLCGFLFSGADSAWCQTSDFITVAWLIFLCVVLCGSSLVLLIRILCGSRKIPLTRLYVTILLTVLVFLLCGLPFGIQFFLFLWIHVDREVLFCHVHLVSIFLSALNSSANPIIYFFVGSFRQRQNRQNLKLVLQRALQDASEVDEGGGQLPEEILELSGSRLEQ
MrgX1 allo act: positive allosteric modulators of MrgX1, primary screen, HEK293 cells, Fluo-4 calcium flux; Mas-related G-protein coupled receptor member X1 (Homo sapiens), Q96LB2; FDSS; active compounds read high; B-score at 10 µM; actives 0.63% (n = 310,000); AID 588675, 2011;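 active = plate-corrected calcium response at least 3 library SD above typical, normal starting fluorescence, not activating the receptor alone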;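 note: compound read alongside a low EC10 to EC30 dose of BAM8-22 agonist; peak minus trough fluorescence over baseline measured at the second addition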
RGS4 pot: RGS4 potentiators or activators, primary screen, cell-based, HEK293 M3R inducible RGS4, calcium flux | carbachol calcium flux Fluo4; active compounds read low | B-score at 10 µM | actives 0.92% (n = 310,000) | AID 463111, 2010;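 active = B-score of the integrated calcium signal more than 4 SD below the library mean, with starting fluorescence not abnormally high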;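 note: negative B-score means reduced calcium response which marks RGS4 activation or potentiation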
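Detection: kinetic calcium fluorescence imaging with Fluo4-AM dye, 2 µM / Material: HEK293 cells with stable M3R and inducible RGS4 / Schedule: recording 10 s baseline at 1 Hz, 100 s post-agonist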
MrgX1 agonist: agonists of human MrgX1 receptor, primary screen, HEK293 cells, Fluo-4 calcium flux; Mas-related G-protein coupled receptor member X1 (Homo sapiens), Q96LB2; Fluo-4 calcium fluorescence, agonist mode; active compounds read high; B-score at 10 µM; actives 0.44% (n = 310,000); AID 588627, 2011;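 active = calcium response B-score plate-corrected fluorescence ratio at least 3 library SD, with starting fluorescence B-score inside 5 SD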
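Assay system: stable human MrgX1 HEK293 cell line. Quantity: 15,000 cells per well. Schedule: cells plated overnight, dye loaded 0.5 h 37 °C, 0.5 h room temperature. Detection: Fluo-4 NW calcium-flux fluorescence, kinetic read. Read-out basis: peak-minus-minimum fluorescence over baseline, converted to B scores. Control set: positive and negative control wells on each plate.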
RGS4 inh: RGS4 inhibitors, primary screen, cell-based, HEK293 M3R inducible RGS4, calcium flux; Regulator of G-protein signaling 4 (Homo sapiens), P49798; Fluo-4 calcium flux; active compounds read high; triggered by carbachol at its EC20; B-score at 10 µM; actives 0.45% (n = 310,000); AID 463165, 2010;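 active = B-score, a plate-corrected calcium signal, over three deviations above library mean, with baseline fluorescence within five deviations of library mean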;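 note: RGS4 expression induced by doxycycline in cells with stable M3 receptor; B-score is computed from the integrated fluorescence ratio over baseline after carbachol; higher B-score means a larger calcium signal and so more RGS4 inhibition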
Target sequence (P49798 whole entry, looked up): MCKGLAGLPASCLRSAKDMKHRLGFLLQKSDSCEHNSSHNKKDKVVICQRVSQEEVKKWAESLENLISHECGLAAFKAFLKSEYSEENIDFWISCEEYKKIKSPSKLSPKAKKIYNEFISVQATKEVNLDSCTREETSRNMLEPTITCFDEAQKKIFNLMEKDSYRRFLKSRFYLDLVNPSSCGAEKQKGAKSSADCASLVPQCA
MrgX1 antag conf: MrgX1 receptor antagonists, duplicate retest, confirmation, HEK293 cells, Fluo-4 calcium flux. shares compounds with MrgX1 antagonist. BAM8-22 calcium flux; active compounds read low. remaining BAM8-22 calcium response % of control (active compounds read low), % at 10 µM. actives 19% (n = 2,300). AID 602420, 2012;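 active = remaining agonist calcium response no higher than 100% minus 3 SD of agonist-only control wells, with starting fluorescence near control levels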;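 note: agonist BAM8-22 given at a near maximal EC90 to ECmax level; peak minus minimum fluorescence divided by baseline after agonist addition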
HEK293 Ca flux: nonspecific calcium signal in parental HEK293, confirmation, counter-screen for MrgX1 antagonist project, parental HEK293 cells, Fluo-4 calcium flux. AID 624111, 2012. Fluo-4 calcium fluorescence, FDSS. fluorescence ratio F(max-min)/F0 at 10 µM. actives 2% (n = 4,000). shares compounds with MrgX1 antagonist;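 active = duplicate-averaged calcium fluorescence ratio at least three times the standard deviation of buffer wells, a nonspecific response in parental cells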
HEK293 Ca counter: calcium response in parental HEK293 cells, primary screen, counter-screen for MrgX1 allosteric activator project, cell-based, Fluo-4 calcium flux, duplicate; AID 624114, 2012; fluorescence ratio F(max-min)/F0 at 10 µM; shares compounds with MrgX1 antagonist; actives 0.4% (n = 4,000); Fluo-4 fluorescence ratio; active compounds read high;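 active = calcium fluorescence ratio, averaged over duplicates, at least 3 SD of the buffer-well ratio, meaning a nonspecific response in receptor-free cells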;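 note: untransfected parental HEK293 lacking MrgX1 used as counterscreen for MrgX1 allosteric activators; fluorescence change taken during the second addition on a kinetic imager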
HEK293 Ca cntr2: calcium response in parental HEK293 cells, primary screen, counter-screen for MrgX1 agonist project, cell-based, Fluo-4 calcium flux, duplicate, agonist mode | shares compounds with MrgX1 antagonist | Fluo-4 calcium fluorescence (FDSS); active compounds read high | fluorescence ratio F(max-min)/F0 at 10 µM | actives 8.7% (n = 4,000) | AID 624115, 2012;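 active = calcium fluorescence ratio at least three times the spread of buffer wells, meaning a non-specific response in parental cells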
* hit, by the source's call; i = inactive; . = no result given.

SMILES	MrgX1 antagonist	MrgX1 allo act	RGS4 pot	MrgX1 agonist	RGS4 inh	MrgX1 antag conf	HEK293 Ca flux	HEK293 Ca counter	HEK293 Ca cntr2
Cn1c(=O)c2nnn(/N=C(\c3ccccc3)C3CC3)c2n(C)c1=O	-5.08*	i	i	i	i	67.7%*	i	i	i
COc1ccccc1N1CCN(C2CCCN(Cc3ccccc3OCCO)C2)CC1 (stereo not drawn)	i	i	i	i	i	.	.	.	.
Cc1cc(C)cc(-c2nnc(SCC(=O)N3CCN(C(=O)c4ccco4)CC3)o2)c1	-6.31*	i	i	i	i	i	i	i	i
Cc1noc(C)c1CSc1cc(C)c2ccccc2n1	i	i	i	i	i	.	.	.	.
CC(=O)N1CCSc2ccc(S(=O)(=O)NCCc3ccc(Cl)cc3)cc21	-4.96*	i	i	i	i	i	i	i	i
COc1ccc(NC(=O)Cc2coc3ccc4ccccc4c23)cc1S(=O)(=O)N1CCOCC1	-6.72*	i	i	i	i	i	i	i	i
CC(=O)N1CCOc2ccc(S(=O)(=O)N(C)c3cccc(C)c3)cc21	i	i	i	i	i	.	.	.	.
Cc1ccc(-c2ccccc2)n1-c1ccc(C(=O)O)cc1	-4.62*	i	i	i	i	78.3%*	i	i	i
O=c1cc(N2CCCCC2)nc2n1CCCS2	-5.41*	i	i	i	i	i	i	i	i
Nc1nc2n(n1)C(c1ccco1)CC(c1ccc(Cl)cc1)N2 (stereo not drawn)	-6.33*	i	i	i	i	i	i	i	i
COC(CN1C(=O)C(O)=C(C(C)=O)C1c1ccccn1)OC (stereo not drawn)	i	i	i	i	i	.	.	.	.
Cc1ccc(C(=O)C2=C(O)C(=O)N(c3ncccn3)C2c2ccccc2F)o1 (stereo not drawn)	i	i	i	i	i	.	.	.	.
COc1ccccc1NC(=O)CN1CCN(CC(=O)Nc2ccc(S(N)(=O)=O)cc2)CC1	-7.59*	i	i	i	i	i	i	i	i
COc1ccc(NS(=O)(=O)c2cccc(C(=O)NCc3ccco3)c2)cc1	-6.54*	i	i	i	i	i	i	i	55.4*
O=C(COc1ccc(S(=O)(=O)N2CCOCC2)cc1Cl)NCc1ccccn1	i	i	i	i	i	.	.	.	.
Cc1cc(C)cc(C(=O)NCC(=O)OCC(=O)N(C)c2ccccc2)c1	-5.14*	i	i	i	i	i	i	i	i
CCN(CC)C(=O)c1[nH]cnc1C(=O)NCC(=O)OC(C)(C)C	i	i	i	i	i	.	.	.	.
CCn1c(=O)c([N+](=O)[O-])c(NCC(O)c2ccccc2)c2ccccc21 (stereo not drawn)	i	i	i	i	i	.	.	.	.
Cc1ccc(S(=O)(=O)N2CCC(=O)N(C(COCc3cccc(C)c3)Cc3ccccc3)CC2)cc1 (stereo not drawn)	i	i	i	i	i	.	.	.	.
CC(C)(Cc1cc(CC(C)(C)C(=O)O)cc(C(C)(C)C)c1)C(=O)O	-7.55*	i	i	i	i	i	i	i	i
Cc1cc(N=Nc2ccccc2C(=O)O)c(C)c(C)c1O	-6.95*	i	i	i	i	i	i	i	i
CCN(C(=O)COC(=O)c1cc(-c2ccccc2)nc2ccc(Br)cc12)C1CCS(=O)(=O)C1 (stereo not drawn)	i	i	i	i	i	.	.	.	.
COc1ccc(NC(=O)CSc2ccccn2)cc1OC	-4.75*	i	i	i	i	i	i	i	i
Cc1nnc(SCc2cc([N+](=O)[O-])cc3c2OCOC3)[nH]c1=O	i	i	i	i	i	.	.	.	.
COc1ccc(OC)c(NC(=O)C23CC4CC(C2)CC(n2cnc(Br)n2)(C4)C3)c1	-5.25*	i	i	i	i	i	i	i	i
SMILES	MrgX1 antagonist	MrgX1 allo act	RGS4 pot	MrgX1 agonist	RGS4 inh	MrgX1 antag conf	HEK293 Ca flux	HEK293 Ca counter	HEK293 Ca cntr2
CCC(C)(C)n1nnnc1C(c1ccc2ncccc2c1)N1CCCC(C)C1 (stereo not drawn)	-6.33*	i	i	i	i	i	i	i	i
CN(C)CCCNC(=O)/C(=C\c1ccc(-c2ccc(Br)cc2)o1)NC(=O)c1ccccc1	i	i	i	i	i	.	.	.	.
CC(=O)NC(Cc1cccc(F)c1)C(=O)NC1CCN(c2nnnn2-c2ccccc2)CC1 (stereo not drawn)	i	i	i	i	i	.	.	.	.
Cc1cccc(NC(=S)Nc2c(C)n(C)n(-c3ccccc3)c2=O)c1C	-18.1*	i	i	i	i	i	i	i	i
Cc1ccc(-n2c(-c3ccncc3)nnc2-c2cccs2)cc1	-5.66*	i	i	i	i	i	i	i	i
O=S(=O)(Nc1ncn[nH]1)c1ccc2ccccc2c1	i	i	i	i	i	.	.	.	.
CC(CC(=O)Nc1nc2ccccc2[nH]1)n1ccnc1 (stereo not drawn)	i	i	i	i	i	.	.	.	.
COc1ccccc1-c1c(C)oc2c(CN3CCCCC3C)c(O)ccc2c1=O (stereo not drawn)	i	i	i	i	i	.	.	.	.
CCOC(=O)C1CCN(C(=O)CCc2ccccc2)CC1	-7.93*	i	i	i	i	i	i	i	i
O=C(O)c1ccc(N2CCCCC2)cc1	-6.4*	i	i	i	i	i	i	i	i
C=CCc1c(C)nc2c(C(=O)O)cnn2c1C	-4.6*	i	i	i	i	i	i	i	i
Cc1ccc(CCNC(=O)C2CCN(S(=O)(=O)c3ccc4nc5c(c(C(=O)O)c4c3)CCCC5)CC2)cc1	i	i	i	i	i	.	.	.	.
Cn1c(=O)cc(OCC(=O)NCc2cccs2)c2ccccc21	-7.13*	i	i	i	i	i	i	i	i
Cc1ccc(C2=NC3(CCCCC3)NC2=S)cc1	i	i	i	i	i	.	.	.	.
